Measured values reported in ChEMBL document CHEMBL1157693, “Microwave assisted synthesis and antimicrobial activity of 2-quinoxalinone-3-hydrazone derivatives” (2010).
Values after ≈ are worked out from the molar mass of the structure shown. Active and inactive are the calls of the source. The rule behind the calls is not given here.

Legend:
Type in all cases: functional
Staphylococcus aureus [1] = assay: Antibacterial activity against Staphylococcus aureus NCIB 8588 after 24 hrs by agar well diffusion method; also: test concentration or dose not given here
Method in brief: (§1)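 Agar well diffusion. Clinical isolates were first checked for viability, then grown in nutrient broth for 8 h at 37 °C. About 0.2 ml of broth culture was mixed into 18 ml molten diagnostic sensitivity test agar cooled to 45 °C and poured into plates. Compounds in DMSO went into bored wells, with streptomycin as reference. Plates stood 1 h for diffusion, then were incubated upright at 37 °C for 24 h. Clear inhibition zones were read in mm.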

Escherichia coli [2] = assay: Antibacterial activity against Escherichia coli NCIB 86 after 24 hrs by agar well diffusion method; method in brief: as §1; also: test concentration or dose not given here
Pseudomonas fluorescens = assay: Antibacterial activity against Pseudomonas fluorescens NCIB 3756 after 24 hrs by agar well diffusion method; method in brief: as §1; also: test concentration or dose not given here
Klebsiella pneumoniae [3] = assay: Antibacterial activity against Klebsiella pneumoniae NCIB 418 after 24 hrs by agar well diffusion method; method in brief: as §1; also: test concentration or dose not given here
Bacillus subtilis [4] = assay: Antibacterial activity against Bacillus subtilis NCIB 3610 after 24 hrs by agar well diffusion method; method in brief: as §1; also: test concentration or dose not given here
Bacillus cereus [5] = assay: Antibacterial activity against Bacillus cereus NCIB 6349 after 24 hrs by agar well diffusion method; method in brief: as §1; also: test concentration or dose not given here
Shigella dysenteriae [6] = assay: Antibacterial activity against Shigella dysenteriae after 24 hrs by agar well diffusion method
Pseudomonas aeruginosa = assay: Antibacterial activity against Pseudomonas aeruginosa NCIB 950 after 24 hrs by agar well diffusion method; method in brief: as §1; also: test concentration or dose not given here
Candida albicans = assay: Antifungal activity against Candida albicans after 3 days by agar well diffusion method
Bacillus anthracis [7] = assay: Antibacterial activity against Bacillus anthracis after 72 hrs
[8] = system: Geobacillus stearothermophilus; assay: Antibacterial activity against Bacillus stearothermophilus NCIB 8222 after 72 hrs; conditions: NCIB 8222, 72 h
Method in brief: (§2)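 MIC by the Russell and Furr method, run on selected Gram-positive and Gram-negative strains. Once the agar had set and its surface had dried, nutrient agar plates were streaked with overnight broth cultures. They were incubated at 37 °C for up to 72 h and scored for presence or absence of growth.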

Bacillus subtilis [9] = assay: Antibacterial activity against Bacillus subtilis NCIB 3610 after 72 hrs; conditions: NCIB 3610, 72 h; method in brief: as §2
Bacillus cereus [10] = assay: Antibacterial activity against Bacillus cereus NCIB 6349 after 72 hrs; method in brief: as §2
Staphylococcus aureus [11] = assay: Antibacterial activity against Staphylococcus aureus NCIB 8588 after 72 hrs; method in brief: as §2
Escherichia coli [12] = assay: Antibacterial activity against Escherichia coli NCIB 86 after 72 hrs; method in brief: as §2
Klebsiella pneumoniae [13] = assay: Antibacterial activity against Klebsiella pneumoniae NCIB 418 after 72 hrs; method in brief: as §2
Shigella dysenteriae [14] = assay: Antibacterial activity against Shigella dysenteriae after 72 hrs
Method in brief: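 MIC by agar dilution: compound-containing nutrient agar was set and surface-dried, then streaked with overnight broth culture of the clinical isolate. Incubated at 37 °C for up to 72 h and scored for presence or absence of growth. Streptomycin was the reference.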

Bacillus anthracis [15] = assay: Antibacterial activity against Bacillus anthracis after 24 hrs by agar well diffusion method
[16] = system: Geobacillus stearothermophilus; assay: Antibacterial activity against Bacillus stearothermophilus NCIB 8222 after 24 hrs by agar well diffusion method; method in brief: as §1; also: test concentration or dose not given here

Compound	inhibition zone (IZ) (Staphylococcus aureus [1]) [mm]	inhibition zone (IZ) (Escherichia coli [2]) [mm]	inhibition zone (IZ) (Pseudomonas fluorescens) [mm]	inhibition zone (IZ) (Klebsiella pneumoniae [3]) [mm]	inhibition zone (IZ) (Bacillus subtilis [4]) [mm]	inhibition zone (IZ) (Bacillus cereus [5]) [mm]	inhibition zone (IZ) (Shigella dysenteriae [6]) [mm]	inhibition zone (IZ) (Pseudomonas aeruginosa) [mm]	inhibition zone (IZ) (Candida albicans)	MIC (Bacillus anthracis [7])	MIC [8] [µg/mL]	MIC (Bacillus subtilis [9]) [µg/mL]	MIC (Bacillus cereus [10]; NCIB 6349, 72 h) [µg/mL]	MIC (Staphylococcus aureus [11]; NCIB 8588, 72 h) [µg/mL]	MIC (Escherichia coli [12]; NCIB 86, 72 h) [µg/mL]	MIC (Klebsiella pneumoniae [13]; NCIB 418, 72 h) [µg/mL]	MIC (Shigella dysenteriae [14])	inhibition zone (IZ) (Bacillus anthracis [15]) [mm]	inhibition zone (IZ) [16] [mm]	further results
C/C(=N\Nc1nc2ccccc2[nH]c1=O)c1cc2cc(Br)ccc2oc1=O	14	18	0	18	30	15	0	0	21 mm	62.5 µg/mL (≈ 147 µM)	7.8 (≈ 18.3 µM)	7.8 (≈ 18.3 µM)	62.5 (≈ 147 µM)	62.5 (≈ 147 µM)	62.5 (≈ 147 µM)	62.5 (≈ 147 µM)	inactive	16	29	
O=C1Nc2ccc(Br)cc2/C1=N/Nc1nc2ccccc2[nH]c1=O	20	13	11	15	13	15	11	0	15 mm	125 µg/mL (≈ 325 µM)	15.6 (≈ 40.6 µM)	62.5 (≈ 163 µM)	62.5 (≈ 163 µM)	15.6 (≈ 40.6 µM)	62.5 (≈ 163 µM)	31.3 (≈ 81.5 µM)	125 µg/mL (≈ 325 µM)	8	22	
CC/C(C)=N\Nc1nc2ccccc2[nH]c1=O	19	21	0	19	16	25	0	0	22 mm	62.5 µg/mL (≈ 271 µM)	31.3 (≈ 136 µM)	31.3 (≈ 136 µM)	7.8 (≈ 33.9 µM)	15.6 (≈ 67.7 µM)	31.3 (≈ 136 µM)	62.5 (≈ 271 µM)	inactive	12	17	
C/C(=N\Nc1nc2ccccc2[nH]c1=O)c1cc2cc(C)ccc2oc1=O	19	15	0	19	16	25	12	10	10 mm	62.5 µg/mL (≈ 173 µM)	31.3 (≈ 86.9 µM)	31.3 (≈ 86.9 µM)	7.8 (≈ 21.6 µM)	15.6 (≈ 43.3 µM)	62.5 (≈ 173 µM)	31.3 (≈ 86.9 µM)	62.5 µg/mL (≈ 173 µM)	14	15	
CN[C@@H]1[C@H](O[C@H]2[C@H](O[C@H]3[C@H](O)[C@@H](O)[C@H](N=C(N)N)[C@@H](O)[C@@H]3N=C(N)N)O[C@@H](C)[C@]2(O)C=O)O[C@@H](CO)[C@H](O)[C@H]1O [STREPTOMYCIN]	21	0	30	0	20	28	22	0	inactive	31.3 µg/mL (≈ 53.8 µM)	7.8 (≈ 13.4 µM)	15.6 (≈ 26.8 µM)	7.8 (≈ 13.4 µM)	7.8 (≈ 13.4 µM)			15.6 µg/mL (≈ 26.8 µM)	18	23	MIC (Escherichia coli [12]): inactive; MIC (Klebsiella pneumoniae [13]): inactive
O=c1[nH]c2ccccc2nc1N/N=C1\CCCCC1Cl (configuration not stated)	12	12	9	13	16	12	0	0	15 mm	31.3 µg/mL (≈ 108 µM)	31.3 (≈ 108 µM)	15.6 (≈ 53.7 µM)	31.3 (≈ 108 µM)	62.5 (≈ 215 µM)	62.5 (≈ 215 µM)	31.3 (≈ 108 µM)	inactive	14	14	
O=c1[nH]c2ccccc2nc1NN=C1CCCC1	0	17	10	14	12	20	12	0	29 mm	125 µg/mL (≈ 516 µM)	62.5 (≈ 258 µM)	31.3 (≈ 129 µM)	15.6 (≈ 64.4 µM)		31.3 (≈ 129 µM)	15.6 (≈ 64.4 µM)	62.5 µg/mL (≈ 258 µM)	10	14	MIC (Staphylococcus aureus [11]): inactive
O=C1Nc2ccc(Cl)cc2/C1=N/Nc1nc2ccccc2[nH]c1=O	25	19	0	20	20	28	10	0	18 mm	15.6 µg/mL (≈ 45.9 µM)	7.8 (≈ 23 µM)	15.6 (≈ 45.9 µM)	7.8 (≈ 23 µM)	7.8 (≈ 23 µM)	15.6 (≈ 45.9 µM)	7.8 (≈ 23 µM)	62.5 µg/mL (≈ 184 µM)	20	24	
O=C1Nc2ccccc2/C1=N/Nc1nc2ccccc2[nH]c1=O	19	10	0	12	14	0	0	17	20 mm	125 µg/mL (≈ 409 µM)	62.5 (≈ 205 µM)	62.5 (≈ 205 µM)		31.3 (≈ 103 µM)	125 (≈ 409 µM)	62.5 (≈ 205 µM)	15.6 µg/mL (≈ 51.1 µM)	11	13	MIC (Bacillus cereus [10]): inactive
C/C(=N\Nc1nc2ccccc2[nH]c1=O)c1cc2cc(Cl)ccc2oc1=O	32	30	10	32	33	30	19	14	14 mm	7.8 µg/mL (≈ 20.5 µM)	7.8 (≈ 20.5 µM)	7.8 (≈ 20.5 µM)	7.8 (≈ 20.5 µM)	15.6 (≈ 41 µM)	7.8 (≈ 20.5 µM)	7.8 (≈ 20.5 µM)	15.6 µg/mL (≈ 41 µM)	25	30	
CC12CCC(C/C1=N\Nc1nc3ccccc3[nH]c1=O)C2(C)C (configuration not stated)	11	18	0	16	16	10	0	13	21 mm	125 µg/mL (≈ 403 µM)	31.3 (≈ 101 µM)	15.6 (≈ 50.3 µM)	62.5 (≈ 201 µM)	62.5 (≈ 201 µM)	15.6 (≈ 50.3 µM)	31.3 (≈ 101 µM)	inactive	5	14	
O=c1[nH]c2ccccc2nc1NN=C1CCCCC1	19	11	12	17	16	25	10	0	21 mm	inactive	31.3 (≈ 122 µM)	31.3 (≈ 122 µM)	15.6 (≈ 60.9 µM)	15.6 (≈ 60.9 µM)	62.5 (≈ 244 µM)	15.6 (≈ 60.9 µM)	125 µg/mL (≈ 488 µM)	0	15	
Cc1ccc2c(c1)/C(=N/Nc1nc3ccccc3[nH]c1=O)C(=O)N2	19	14	0	17	15	10	14	0	30 mm	inactive	62.5 (≈ 196 µM)	31.3 (≈ 98 µM)	62.5 (≈ 196 µM)	15.6 (≈ 48.9 µM)	31.3 (≈ 98 µM)	15.6 (≈ 48.9 µM)	31.3 µg/mL (≈ 98 µM)	0	13	
